Laboratory results reported in the EternaBench riboswitch data.

System: MS2 coat protein
Assay: apparent Kd, MS2 coat protein; higher = weaker binding; RNA-MaP array; FMN 200 µM where present
In short: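 The apparent Kd is reported as the median of filtered per-cluster binding-curve fits. To get these curves, designs transcribed by stalled E. coli RNA polymerase on Illumina sequencing-chip clusters were titrated with SNAP-549-labelled MS2 coat protein from 0.7 or 1.5 nM, doubling to 3 µM. Titrations were run without and then with constant ligand in 100 mM Tris-HCl pH 7.5, 80 mM KCl, 4 mM MgCl2, BSA, DTT, yeast tRNA and Tween-20, and green signal was normalised to red-channel RNA signal and control-cluster median Fmax.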

[1] = designed as: OFF switch for flavin mononucleotide, no ligand
[2] = ligand present: flavin mononucleotide, designed as: OFF switch for flavin mononucleotide
[3] = designed as: ON switch for flavin mononucleotide, no ligand
[4] = ligand present: flavin mononucleotide, designed as: ON switch for flavin mononucleotide

Sequence | apparent Kd [1] [nM] | apparent Kd [2] [nM] | apparent Kd [3] [nM] | apparent Kd [4] [nM]
CGAUUAUUGAUCCAUUUUUUCAACAUGAGGAUCACCCAUGUGCAGGAUAUCGUGAUUAUUAUCAACGAGAAGGGCAAAUUCACG | 49.5 | 145 |  | 
UAAAAUCAUGUAGGAUAUGCGUGGCGAAGCUAUGCAGAAGGACAUGAGGAUCACCCAUGUCUUAGCUAGCGUACUAGCUUAAAG | 12.9 | 49.7 |  | 
GCACUGGAUGUAGGAUAUCAGGACGAUAAGUCCUGAGAAGGACAUGAGGAUCACCCAUGUCCUAAAACCAGUGCAUAUAAUAUA | 14.4 | 16.7 |  | 
UUUUAACAUGAGGAUCACCCAUGUGAGGAUAUCGAAAUUUAUAUUAAUAUUAUUAUUACGAGAAGGCACAUUUU | 71.9 | 91.1 |  | 
AUACUCGUUGUGAGGAUAUCGUUUUCUUUACGGAUCGAGAAGGCACAUGAGGAUCACCCAUGUUUGACGUGAAU | 33.7 | 162 |  | 
GCACGGUUUGUAGGAUAUGCAUAGCAUUGCUAUGCAGAAGGACAUGAGGAUCACCCAUGUAUGUAUUCCAUACAUUUCCCGUGC | 5.62 | 5.63 |  | 
AGCUGUGGCCGAGGAUAUCUACUAAUCCAAACCGAAAUAUAAUCGGACAUGAGGAUCACCCAUGUAGAGAAGGCGGUCUCAGCA | 254 | 410 |  | 
GGAGAGCAAGGAUAUACAUGAGGAUCACCCAUGUACGGUCAUUUGGGCAUGUCUGUAAGUAGAAGGUGUUUUGG | 45.2 | 58.5 |  | 
AUAAAACAUGAGGAUCACCCAUGUGAGGAUAUGCUAAAAUAAAAUAAAAUAAAAUAAUGCAGAAGGCACAAAUA | 59.6 | 74.6 |  | 
AGUCGGAGCAGAGGAUAUACAUGAGGAUCACCCAUGUAAUAAAGUGAAGCCUGGAAACAGGUAAUGUAGAAGGCUGCUCCGACA | 11 | 84.7 |  | 
UAUAUUUAUGUAGGAUAUGGUCUAUAAAAUAGACCAGAAGGACAUGAGGAUCACCCAUGUAUGAAAUUCCAUAAUUGCCGUGUA | 11.4 | 11.4 |  | 
CAGUCUACAGGAUAUACAUGAGGAUCACCCAUGUAAAUUCACUUUCGGUAGUCUACAUGUAGAAGGGUAGACUG | 125 | 38.8 |  | 
UGCUGUGUCAGAGGAUAUCUACUAAUAAUCCAUUGCAAAUAGCGAUGGACAUGAGGAUCACCCAUGUAGAAGGCUGUCACAGCA | 110 | 120 |  | 
ACGGCAGUCGAAGGAUAUGGUUACAUGAGGAUCACCCAUGUCUAGGGUCUAAUUAGGUAUAAUUACCAGAAGGUCGAAGGCCUA | 90.5 | 123 |  | 
GUUGCUAUCGGAGGAUAUUCAUACCGGAAACGGACAUGAGGAUCACCCAUGUGCGGAAACGCUUGGGAGAAGGCCGAUAGCAAC |  |  | 210 | 22.1
GUCAGCUCGUGAGGAUAUACAACACUGCUUCGGCAGUGUAUUAAGAUCACAUGAGGAUCACCCAUGUAGAAGGCUCGAGCUGAU | 14.6 | 271 |  | 
CCUCGGUUAGGAUAUGGAUGGUCACCCUGCGGUGUACCGCUCCAGAAGGGACAUGAGGAUCACCCAUGUUACGC | 106 | 338 |  | 
ACAAAAUUGAUCCAAUUUACCAACAUGAGGAUCACCCAUGUGCAGGAUAUGCUAAAGAUGAAUAAGCAGAAGGGCAAAUACAUA | 239 | 708 |  | 
AGGAGGUUAGGAUAUGCUGCUCGUCACUUGCGUGAUGAGUAGCAGAAGGAACAUGAGGAUCACCCAUGUAAAGA | 29.7 | 35.1 |  | 
CACGUCAGGAAACGGAGCGGCCAACAUGAGGAUCACCCAUGUGAGGAUAUGCCUACUAAAAGUAGGCAGAAGGCACAGAAGGCA | 38.2 | 160 |  | 
ACACAGCAAGGAUAUACAUGAGGAUCACCCAUGUGGUGGCCGUUACGGUAGGACUAGUGUAGAAGGUGCAGUGG | 519 | 177 |  | 
GGAUUACAUGAGGAUCACCCAUGUGAGGAUAUCGAUGUCCUCAAUGGAGUGCGGGACUCGAGAAGGCACUUGGA | 338 | 168 |  | 
AAAGUGUGAGGAUAUCCUGGGCUGGGCCGGGAGGUUCGGUUGGAGAAGGCACAUGAGGAUCACCCAUGUAACGG | 62.7 | 53.4 |  | 
AUCAGCUCGUCAGGAUAUACAACACUGCUUCGGCAGUAUGAUAAGAUAACAUGAGGAUCACCCAUGUAGAAGGGACGAGCUGAU | 6.99 | 9.17 |  | 

Sequence | apparent Kd [1] [nM] | apparent Kd [2] [nM] | apparent Kd [3] [nM] | apparent Kd [4] [nM]
AUGUUACAUGAGGAUCACCCAUGUGAGGAUAUGUGUACUGGUAAAAAAGUGUUUGGCCACAGAAGGCAUUUGGG | 50.4 | 148 |  | 
UGUCGGAGCAGAGGAUAUUACAUGAGGAUCACCCAUGUAUGAACCAAUGGCUGGAAACAGCAAUGUAAGAAGGCUGCUCCGACA | 9.69 | 64.5 |  | 
UUAAGUCAUGUAGGAUAUCCGAGGCGAAGCGUUGGAGAAGGACAUGAGGAUCACCCAUGUUCUAGCGUCUGAGUACAGAUGCAA | 22.7 | 33.7 |  | 
AUCUUGUAAGGAUAUCUGACAAGUGACGAAAGUCACAGUUCAGAGAAGGUACAUGAGGAUCACCCAUGUAGAAC | 17.6 | 20.3 |  | 
UAUAAUUAGUAGAAGGACGGAGAGUAAGAAGUCGUAGGAUAUACAUAAGACAUGAGGAUCACCCAUGUGUGUAUGUUGGGUAGG | 6.76 | 6.7 |  | 
CUCGCAGUAAUAGGAUAUCCACAUCCGUGGCCUGUGUGUGACUUAACAUGAGGAUCACCCAUGUUGGAGAAGGAUUACUCAAUA | 728 | 178 |  | 
UUUGGGCCUGUGAGGAUAUGCCCGGGUAAAUUUGGGCAGAAGGCACAUGAGGAUCACCCAUGUAAGGGCCCGGG | 31.5 | 21.4 |  | 
GUGUACAGAGGAUAUACAUAAGCAUGGAAACAUGCAUCUUCACAUGAGGAUCACCCAUGUAGAAGGCUGUACAC | 18.1 | 75.6 |  | 
GGUUAUUGCAAGGAUAUGCUUUUUUUUGAAAUUGCAGAAGGUGCAACAUGAGGAUCACCCAUGUUGGAUGGGUU | 166 | 125 |  | 
GUCAGCUCGUGAGGAUAUACAUGUGCUGGAGACAGCACUAUUAAGUUCACAUGAGGAUCACCCAUGUAGAAGGCACGAGCUGAU | 15.9 | 20.8 |  | 
GGGUACAUCGGAGGAUAUCAUGUAACUACAUGAGGAUCACCCAUGUCGAUGGAGACAUCGGAGAUUGAGAAGGCCGAUGUACCG |  |  | 261 | 10.1
UGUAUGGACAGAGGAUAUACCGAUAGGAUCUACUAUCGAACAAUCCUCACAUGAGGAUCACCCAUGUAGAAGGCUGUCCAUACU | 24.1 | 283 |  | 
GACAUCGCAGGAUAUUAUUGUUUGUACAUGAGGAUCACCCAUGUUAAUUGGGUUAGUGUUUAAGAAGGGCGGUGUC | 1340 | 901 |  | 
CUAUUACGAGGAUAUGAUUUAAAUAACAUGAGGAUCACCCAUGUUUUUACGUUAUUAUGUUCAGAAGGCGUAUUGU | 26.5 | 19.4 |  | 
AGUGUGUGGCAGGAUAUGCUAUUAAUUGGUGAAGCAGAAGGGUCUACAUGAGGAUCACCCAUGUAAGCGGUUGA | 39.7 | 190 |  | 
GGUGCGUAUGUGAGGAUAUGCUGGUCCUUGGGUCGGCAGAAGGCACAUGAGGAUCACCCAUGUGGUGUCGUUCC | 86.2 | 86.5 |  | 
GUAGCUAGUACAGGAUAUUAGUGCGUGUAGUAUUGAGAAGGGUACAUGAGGAUCACCCAUGUGAUCAAUCACUGUUAAGGUUGC | 221 | 177 |  | 
GGUGCGUAUGUGAGGAUAUGCUGGUCCUUGGCUCGGCAGAAGGCACAUGAGGAUCACCCAUGUGGUGUCGUGCC | 16.9 | 37.7 |  | 
CCGGCGUCAGGAUAUCCAAUAUAUGACAUGAGGAUCACCCAUGUUUCCACUCGUACCUCCGGAGAAGGGACGAAUA | 28.1 | 24.5 |  | 
UGUCGGAGCAGAGGAUAUUACAUGAGGAUCACCCAUGUAUGAACCAAUUGCUGGAAACAGCAAUGUAAGAAGGCUGCUCCGACA | 5.04 | 9.44 |  | 
UAGUACUAGGGAGGAUAUGGGAAGAUACAUGAGGAUCACCCAUGUUUAAGAAUGCCGAGAGGCAACUAGAAGGCCCUAGUACCU |  |  | 463 | 19.2
GCGUUGUUGUAGAAGGUACAUGAAUACUUUUAUUACCUCAAGUAACAUGAGGAUCACCCAUGUAGUAAGGAUAUACAUGAACGC |  |  | 35.1 | 24.3
AAUAUAAGAGCUGGAAAUACUCAAACAUGAGGAUCACCCAUGUAGGAUAUCAGCACGAUAAGUGCUGAGAAGGACAUCCAGCUC | 15 | 15.4 |  | 
GCUGGGUCAGGAUAUACAAGAUCGAAAGAUCAAAGAUUCGUACAUGAGGAUCACCCAUGUAGAAGGGACUGGGC | 23.4 | 31.7 |  | 
